Measurements reported in ChEMBL document CHEMBL1142960, “Synthesis and structure-activity relationships for 2,4-dinitrobenzamide-5-mustards as prodrugs for the Escherichia coli nfsB nitroreductase in gene therapy” (J Med Chem, 2007).
≈ marks a conversion by molar mass, not a printed value.

Columns and labels:
V79 [1] = assay: Clonogenic survival of 97% V79 NTRoua cells in co-cultures with 3% V79 NTRpuro cells after 5 hrs by MCL assay; format: functional, Cricetulus griseus
Outline: (§1)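 Multicellular layer cocultures of 3% V79-NTRpuro activators and 97% V79oua NTR-ve targets (ouabain-resistant), exposed to prodrug for 5 h. MCLs were then trypsin-dissociated and plated in ouabain or puromycin selective media for clonogenic survival. C10 (10% survival) interpolated for activators and targets; AC/TC ratio derived. Mean with SEM or range over independent experiments.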

V79 [2] = assay: Antiproliferative activity against chinese hamster V79 NTRpuro cells after 18 hrs; format: functional, cell-based; conditions: Cricetulus griseus, V79, 18 h
V79 [3] = assay: Clonogenic survival of V79 NTRoua cells after 5 hrs by MCL assay; format: functional, Cricetulus griseus
[4] = Toxicity in ip dosed CD1 nude mouse in DMSO; format: organism-based; conditions: in vivo
Outline: (§2)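 Maximum tolerated dose (MTD) determined in CD-1 nude mice after a single i.p. injection of prodrug, given in the vehicle named in each line.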

[5] = Antiproliferative activity against human Skov3 NTRneo cells after 18 hrs; format: functional, cell-based; conditions: SK-OV-3, 18 h
V79 [6] = assay: Clonogenic survival of 3% V79 NTRpuro cells in co-cultures with 97% V79 NTRoua after 5 hrs by MCL assay; format: functional, Cricetulus griseus; outline: as §1
WiDr [7] = assay: Selectivity ratio of IC50 for WiDr NTR-ve cells to IC50 for WiDr NTRneo cells; format: functional, Homo sapiens
EMT6 [8] = assay: Antiproliferative activity against mouse EMT6 NTRpuro cells after 18 hrs; format: functional, cell-based; conditions: EMT6, 18 h
EMT6 [9] = assay: Selectivity ratio of IC50 for EMT6 NTR-ve cells to IC50 forEMT6 NTRpuro cells; format: functional, Mus musculus
V79 [10] = assay: Selectivity ratio of IC50 for V79 NTR-ve cells to IC50 for V79 NTRpuro cells; format: functional, Cricetulus griseus
EMT6 [11] = assay: Antiproliferative activity against mouse wild type EMT6 NTR-ve cells after 18 hrs; format: functional, cell-based; conditions: EMT6, 18 h
[12] = Selectivity ratio of IC50 for Skov3 NTR-ve cells to IC50 for Skov3 NTRneo cells; format: functional, Homo sapiens
EMT6 [13] = assay: Antitumor activity against mixed mouse EMT6/EMT6 NTRpuro cells injected in CD1 nude mouse assessed as cell kill at 1000 umol/kg, ip in DMSO after 18 hrs; format: functional
[14] = Partition coefficient at pH 7.4 by shake-flask method; format: physicochemical; conditions: octanol/water
Outline: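 Octanol-water partition coefficient by shake-flask at pH 7.4, reported with SEM.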

[15] = Antiproliferative activity against human wild type Skov3 NTR-ve cells after 18 hrs; format: functional, cell-based
WiDr [16] = assay: Antitumor activity against mixed human 10% WiDr NTRneo/ 90% WiDr tumor cells injected in CD1 nude mouse assessed as growth delay at 1000 umol/kg, ip in DMSO; format: functional
Outline: (§3)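 WiDr-NTRneo tumours (100% NTR+ve, or 1:9 NTR+ve:NTR-ve mixtures) in CD-1 nude mice, given a single i.p. dose at MTD. Read-out is median growth delay to 15 mm mean diameter, plus tumours not palpable 100 days after treatment. Aziridine given at 200 µmol/kg as positive control in every experiment.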

WiDr [17] = assay: Antiproliferative activity against human wild type WiDr NTR-ve cells after 18 hrs; format: functional, cell-based
V79 [18] = assay: Clonogenic survival ratio of 3% V79 NTRpuro cells to 97% V79 NTRoua cells in co-culture; format: functional, Cricetulus griseus; outline: as §1
WiDr [19] = assay: Antitumor activity against human 100% WiDr NTRneo tumor cells injected in CD1 nude mouse assessed as growth delay at 1000 umol/kg, ip in DMSO; format: functional; outline: as §3
WiDr [20] = assay: Antiproliferative activity against human WiDr NTRneo cells after 18 hrs; format: functional, cell-based
V79 [21] = assay: Antiproliferative activity against chinese hamster wild-type V79 NTR-ve cells after 18 hrs; format: functional, cell-based; conditions: Cricetulus griseus, V79, 18 h
[22] = Solubility in alpha MEM; format: physicochemical
Outline: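 Solubility (mM) in α-MEM with 5% fetal calf serum at ambient temperature, measured by HPLC.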

WiDr [23] = assay: Antitumor activity against human 100% WiDr NTRneo tumor cells injected in CD1 nude mouse assessed as growth delay at 133 umol/kg, ip in DMSO/PEG; format: functional; outline: as §3
WiDr [24] = assay: Antitumor activity against mixed human 10% WiDr NTRneo/ 90% WiDr tumor cells injected in CD1 nude mouse assessed as growth delay at 750 umol/kg, ip in DMSO; format: functional; outline: as §3
[25] = Toxicity in ip dosed CD1 nude mouse in DMSO/PEG; format: organism-based; conditions: in vivo; outline: as §2
[26] = Stability in alpha MEM at 37 degC after 24 hrs; format: physicochemical; conditions: read-out: Stability
Outline: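 Percent parent compound remaining, by HPLC, after holding in α-MEM with 5% fetal calf serum at 37 °C for 24 h.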

EMT6 [27] = assay: Antitumor activity against mixed mouse EMT6/EMT6 NTRpuro cells injected in CD1 nude mouse assessed as cell kill at 133 umol/kg, ip in DMSO/PEG after 18 hrs; format: functional
EMT6 [28] = assay: Antitumor activity against mixed mouse EMT6/EMT6 NTRpuro cells injected in CD1 nude mouse assessed as cell kill at 2000 umol/kg, ip in DMSO after 18 hrs; format: functional
WiDr [29] = assay: Antitumor activity against mixed human 10% WiDr NTRneo/ 90% WiDr tumor cells injected in CD1 nude mouse assessed as growth delay at 2000 umol/kg, ip in DMSO; format: functional
Outline: (§4)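 WiDr tumors grown in CD-1 nude mice from stably NTR-transfected WiDr-NTRneo cells, either alone or mixed 1:9 with NTR-ve WiDr cells. Each mouse received a single i.p. dose. The read-out was median growth delay for tumors to reach an endpoint size of 15 mm mean diameter. Long-term controls were counted as tumors not palpable 100 days after treatment. The aziridine positive control was included in every experiment.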

WiDr [30] = assay: Antitumor activity against human 100% WiDr NTRneo tumor cells injected in CD1 nude mouse assessed as growth delay at 2000 umol/kg, ip in DMSO; format: functional; outline: as §4
EMT6 [31] = assay: Antitumor activity against mixed mouse EMT6/EMT6 NTRpuro cells injected in CD1 nude mouse assessed as cell kill at 237 umol/kg, ip in DMSO/PEG after 18 hrs; format: functional
WiDr [32] = assay: Antitumor activity against human 100% WiDr NTRneo tumor cells injected in CD1 nude mouse assessed as growth delay at 237 umol/kg, ip in DMSO/PEG; format: functional; outline: as §3
EMT6 [33] = assay: Antitumor activity against mixed mouse EMT6/EMT6 NTRpuro cells injected in CD1 nude mouse assessed as cell kill at 1780 umol/kg, ip in DMSO after 18 hrs; format: functional
WiDr [34] = assay: Antitumor activity against mixed human 10% WiDr NTRneo/ 90% WiDr tumor cells injected in CD1 nude mouse assessed as growth delay at 1780 umol/kg, ip in DMSO; format: functional; outline: as §3
WiDr [35] = assay: Antitumor activity against human 100% WiDr NTRneo tumor cells injected in CD1 nude mouse assessed as growth delay at 1780 umol/kg, ip in DMSO; format: functional; outline: as §3
WiDr [36] = assay: Antitumor activity against human 10% WiDr NTRneo/ 90% WiDr tumor cells injected in CD1 nude mouse assessed as growth delay at >1330 umol/kg, ip in DMSO; format: functional; outline: as §3
WiDr [37] = assay: Antitumor activity against human 100% WiDr NTRneo tumor cells injected in CD1 nude mouse assessed as growth delay at >1330 umol/kg, ip in DMSO; format: functional; outline: as §3
EMT6 [38] = assay: Antitumor activity against mixed mouse EMT6/EMT6 NTRpuro cells injected in CD1 nude mouse assessed as cell kill at 562 umol/kg, ip in DMSO/PEG after 18 hrs; format: functional
WiDr [39] = assay: Antitumor activity against human 100% WiDr NTRneo tumor cells injected in CD1 nude mouse assessed as growth delay at 562 umol/kg, ip in DMSO/PEG; format: functional; outline: as §3

Row | SMILES | Activity (V79 [1]) [µM] | IC50 (V79 [2]) [µM] | Activity (V79 [3]) [µM] | MTD [4] [µmol/kg] | IC50 [5] [µM] | Activity (V79 [6]) [µM] | Ratio IC50 (WiDr [7]) | IC50 (EMT6 [8]) [µM] | Ratio IC50 (EMT6 [9]) | Ratio IC50 (V79 [10]) | IC50 (EMT6 [11]) [µM] | Ratio IC50 [12] | logD [14] | IC50 [15] [µM] | IC50 (WiDr [17]) [µM] | IC50 (WiDr [20]) [µM] | IC50 (V79 [21]) [µM] | solubility [22] [µM] | MTD [25] [µmol/kg] | remaining at 24 h [26] [%] | other results
1 | CS(=O)(=O)OCCN(CCCl)c1cc(C(N)=O)c([N+](=O)[O-])cc1[N+](=O)[O-] | 33 | 0.55 | >1000 | 1000 | 0.78 | 5.3 | 442 | 0.3 | 942 | 1060 | 211 | 697 | 0.42 | 522 | 246 | 0.7 | 504 | – | – | – | LCK (EMT6 [13]): >3.82; Activity (WiDr [16]): 38 days; Ratio (V79 [18]): 0.16; Activity (WiDr [19]): >80 days
2 | CS(=O)(=O)c1cc([N+](=O)[O-])c(C(N)=O)cc1N(CCBr)CCBr | 16 | 0.16 | >100 | 750 | 0.4 | 5.5 | 74 | 0.09 | 490 | 508 | 39 | 265 | 1.02 | 86 | 37 | 0.58 | 80 | 70 (≈ 33.1 µg/mL) | 133 | 63 | Activity (WiDr [23]): >83 days; Activity (WiDr [24]): 36 days; LCK (EMT6 [27]): 2.24
3 | CS(=O)(=O)OCCN(CCOS(C)(=O)=O)c1cc(C(N)=O)c([N+](=O)[O-])cc1[N+](=O)[O-] | 152 | 0.49 | >300 | 2000 | 1.2 | 13 | 55 | 0.32 | 755 | 1200 | 189 | 220 | -0.7 | 226 | 24 | 0.67 | 536 | – | – | – | LCK (EMT6 [28]): >2.6; Activity (WiDr [29]): 20 days; Activity (WiDr [30]): >82 days
4 | O=C(NCC(O)CO)c1cc(N(CCI)CCI)c([N+](=O)[O-])cc1[N+](=O)[O-] (stereo unspecified) | 54 | 1 | 245 | – | 0.56 | 12.5 | 90 | 0.12 | 482 | 100 | 58 | 172 | 1.79 | 97 | 64 | 0.82 | 114 | 960 (≈ 584 µg/mL) | 237 | 90 | LCK (EMT6 [31]): 0.54; Activity (WiDr [32]): 37 days
5 | CS(=O)(=O)OCCN(CCBr)c1cc(C(N)=O)c([N+](=O)[O-])cc1[N+](=O)[O-] | 10 | 0.11 | >250 | 1780 | 0.19 | 2 | 387 | 0.05 | 1510 | 1260 | 76 | 715 | 0.49 | 135 | 80 | 0.22 | 133 | 230 (≈ 105 µg/mL) | – | 71 | LCK (EMT6 [33]): >3.61; Activity (WiDr [34]): 26 days; Activity (WiDr [35]): >82 days; Ratio (V79 [18]): 0.2
6 | NC(=O)c1cc(N(CCBr)CCBr)c([N+](=O)[O-])cc1[N+](=O)[O-] | 4.6 | 0.18 | >50 | > 1330 | 0.33 | 3.3 | 174 | 0.04 | 1110 | 302 | 48 | 211 | 1.97 | 58 | 40 | 0.22 | 43 | – | > 1330 | 98 | Activity (WiDr [36]): 20 days; Activity (WiDr [37]): >84 days; LCK (EMT6 [38]): 4.17; Activity (WiDr [39]): >84 days
